According to PMC4010290 (Journal of Agricultural and Food Chemistry, 2014):

Columns and labels:
[1] = molecular target: T1, Bovine serum albumin (BSA) (Bos taurus, UniProt P02769); assay: BSA fluorescence quenching; format: binding; conditions: for KSV (Stern–Volmer constant, BSA fluorescence quenching): 3 μM BSA, 22 °C
[2] = molecular target: Bovine serum albumin (BSA), Trp134 and Trp213 (Bos taurus, UniProt P02769); assay: Time domain fluorescence lifetime of the two Trp residues of BSA; format: binding; conditions: for τ fluorescence lifetime Trp134 / τ fluorescence lifetime Trp213: 25 μM phenolic
How it was run: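 BSA (3 μM final) mixed with test compound (25 μM) in 0.2 M sodium phosphate with 0.1 M NaCl at pH 3.0, 5.0 or 7.4. Samples vortexed, nitrogen-sparged 20 min, then held 1 h at 22 °C. Time-correlated single-photon counting used 250 nm LED excitation, collecting to 10000 peak counts. Biexponential decay fit gave lifetimes and amplitudes for Trp134 and Trp213.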

[3] = molecular target: T1, Bovine serum albumin (BSA); assay: Induced circular dichroism spectra of BSA; format: binding; conditions: 200 μM ligand; 30 μM BSA; pH 7.4
How it was run: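 BSA at 30 μM in 0.2 M sodium phosphate, pH 7.4, with test compound at 0–200 μM, dissolved from water stocks. CD recorded 355–245 nm in a 1 mm cell under dry nitrogen at 298–301 K. Settings were 12 accumulated scans, 0.5 nm pitch, 1.0 nm bandwidth and 100 nm/min. Buffer spectrum subtracted, and induced CD calculated from sample spectra by the paper's equation.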

[4] = system: BSA Sudlow site I; conditions: cited from earlier work
[5] = molecular target: BSA (Bos taurus, UniProt P02769); format: binding, bovine; conditions: pH 7.4; TB up to a 50-fold excess
[6] = system: BSA Sudlow site II; conditions: cited from earlier work

Chain of Bovine serum albumin (BSA), Trp134 and Trp213 (P02769 25-607): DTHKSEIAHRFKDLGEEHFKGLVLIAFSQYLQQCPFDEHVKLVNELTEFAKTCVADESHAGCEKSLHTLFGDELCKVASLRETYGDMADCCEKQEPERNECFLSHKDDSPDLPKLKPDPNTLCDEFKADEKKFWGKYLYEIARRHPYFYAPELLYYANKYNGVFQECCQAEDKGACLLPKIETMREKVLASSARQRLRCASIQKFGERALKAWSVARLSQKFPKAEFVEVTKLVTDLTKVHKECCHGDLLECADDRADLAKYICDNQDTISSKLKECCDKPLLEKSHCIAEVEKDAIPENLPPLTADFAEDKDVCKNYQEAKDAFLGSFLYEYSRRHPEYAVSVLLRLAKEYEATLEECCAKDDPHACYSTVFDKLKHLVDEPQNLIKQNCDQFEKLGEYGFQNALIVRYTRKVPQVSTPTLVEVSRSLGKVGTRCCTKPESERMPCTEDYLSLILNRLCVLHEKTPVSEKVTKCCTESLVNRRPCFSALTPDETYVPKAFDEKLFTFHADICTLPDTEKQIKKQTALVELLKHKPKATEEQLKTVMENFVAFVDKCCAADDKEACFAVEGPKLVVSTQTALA
T1 sequence (P02769 25-607): as above
Chain of BSA (P02769 25-607): as above

| SMILES | Apparent affinity for BSA [1] | KSV (Stern–Volmer constant, BSA fluorescence quenching) ([1]; pH 3.0) | KSV (Stern–Volmer constant, BSA fluorescence quenching) ([1]; pH 5.0) | KSV (Stern–Volmer constant, BSA fluorescence quenching) ([1]; pH 7.4) | Change of lifetime of either Trp ([2]; any pH, 25 μM) | τ fluorescence lifetime Trp134 ([2]; pH 3.0) [ns] | τ fluorescence lifetime Trp213 ([2]; pH 3.0) [ns] | τ fluorescence lifetime Trp134 ([2]; pH 5.0) [ns] | τ fluorescence lifetime Trp213 ([2]; pH 5.0) [ns] | τ fluorescence lifetime Trp134 ([2]; pH 7.4) [ns] | τ fluorescence lifetime Trp213 ([2]; pH 7.4) [ns] | Fluctuation of the amplitudes of the induced CD spectra [3] [mdeg] | Reduction of fluorescence lifetime of Trp213 ([2]; pH 7.4 only, 25 μM) [%] | Association constant, Sudlow site I [4] | Inhibition of EGCg binding to BSA [5] | Association constant, Sudlow site II [6] |
| --- | --- | --- | --- | --- | --- | --- | --- | --- | --- | --- | --- | --- | --- | --- | --- | --- |
| Oc1cc(O)c2c(c1)O[C@H](c1cc(O)c(O)c(O)c1)[C@H](O)C2 [EGC, (−)-Epigallocatechin] | about 10^3 M^–1 | 0.30 × 10^4 M^–1 | 0.23 × 10^4 M^–1 | 0.64 × 10^4 M^–1 | did not change the lifetime | 5.41 | 2.15 | 6.58 | 3.04 | 6.54 | 2.93 | ~0.2 |  |  |  |  |
| COC(=O)c1cc(O)c(O)c(O)c1 [MG, methyl gallate] |  | 0.85 × 10^4 M^–1 | 0.81 × 10^4 M^–1 | 5.4 × 10^4 M^–1 |  | 5.38 | 2.11 | 6.49 | 2.85 | 6.29 | 2.06 | ~0.2 | 30 |  |  |  |
| CCCCC1C(=O)N(c2ccccc2)N(c2ccccc2)C1=O [PB, phenylbutazone] |  |  |  |  |  |  |  |  |  |  |  |  |  | 6.2 × 10^5 M^–1 |  |  |
| CCCCNC(=O)NS(=O)(=O)c1ccc(C)cc1 [TB, tolbutamide] |  |  |  |  |  |  |  |  |  |  |  |  |  | 8.7 × 10^4 M^–1 | did not inhibit | 0.81 × 10^4 M^–1 |
